In ChEMBL document CHEMBL1139420, “Antibacterial profile against drug-resistant Staphylococcus epidermidis clinical strain and structure-activity relationship studies of 1H-pyrazolo[3,4-b]pyridine and thieno[2,3-b]pyridine derivatives” (Bioorg Med Chem, 2008):
Values after ≈ are worked out from the molar mass of the structure shown. Active and inactive are the calls of the source. The rule behind the calls is not given here.

Legend:
Serratia marcescens = experiment: Antibacterial activity against drug-resistant Serratia marcescens clinical isolate assessed as inhibition zone diameter after 24 hrs by antibacterial susceptibility test; format: functional, organism-based
Proteus mirabilis = experiment: Antibacterial activity against drug-resistant Proteus mirabilis clinical isolate assessed as inhibition zone diameter after 24 hrs by antibacterial susceptibility test; format: functional, organism-based
Pseudomonas aeruginosa = experiment: Antibacterial activity against drug-resistant Pseudomonas aeruginosa clinical isolate assessed as inhibition zone diameter after 24 hrs by antibacterial susceptibility test; format: functional, organism-based
Enterobacter cloacae = experiment: Antibacterial activity against drug-resistant Enterobacter cloacae clinical isolate assessed as inhibition zone diameter after 24 hrs by antibacterial susceptibility test; format: functional, organism-based
[1] = test system: Acinetobacter calcoaceticus; experiment: Antibacterial activity against drug-resistant Acinetobacter calcoaceticus clinical isolate assessed as inhibition zone diameter after 24 hrs by antibacterial susceptibility test; format: functional, organism-based
Klebsiella pneumoniae = experiment: Antibacterial activity against drug-resistant Klebsiella pneumoniae clinical isolate assessed as inhibition zone diameter after 24 hrs by antibacterial susceptibility test; format: functional, organism-based
Enterococcus faecalis = experiment: Antibacterial activity against drug-resistant Enterococcus faecalis clinical isolate assessed as inhibition zone diameter after 24 hrs by antibacterial susceptibility test; format: functional, organism-based
[2] = test system: Staphylococcus epidermidis; experiment: Antibacterial activity against drug-resistant Staphylococcus epidermidis clinical isolate at 10 times MIC; format: functional, organism-based
In short: (§1)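 Growth-curve assay on fluoro-substituted derivatives (ortho-, meta-, para-F). Logarithmic-phase cultures incubated with compound at 1× and 10× MIC and at 5 mg/mL. Optical density at 560 nm monitored over 6 h and expressed as growth (%) relative to untreated control.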

[3] = test system: Staphylococcus epidermidis; experiment: Antibacterial activity against drug-resistant Staphylococcus epidermidis clinical isolate assessed as inhibition zone diameter after 24 hrs by antibacterial susceptibility test; format: functional
[4] = test system: Staphylococcus epidermidis; experiment: Antibacterial activity against drug-resistant Staphylococcus epidermidis clinical isolate after 24 hrs by macro-dilution broth method; format: functional
[5] = Cytotoxicity against human PBMC assessed as cell viability at 700 uM after 3 to 5 days by XTT method; format: cell-based; conditions: PBMC (peripheral blood mononuclear cells), read-out: Activity
In short: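 Human PBMCs from healthy donors isolated by density gradient from buffy coats, kept in RPMI 1640 with 10% heat-inactivated FBS, penicillin, streptomycin, 2 mM glutamine, 10 mM Hepes; stimulated 2–3 days with 5 µg/mL PHA, then kept with 5 U/mL IL-2. Compound at 700 µM, 5% CO2, 37 °C; XTT added, OD 450 nm after 2 h; duplicate, at least three times.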

[6] = test system: Staphylococcus epidermidis; experiment: Antibacterial activity against drug-resistant Staphylococcus epidermidis clinical isolate at 16 ug/ml; format: functional, organism-based
Escherichia coli = experiment: Antibacterial activity against drug-resistant Escherichia coli clinical isolate assessed as inhibition zone diameter after 24 hrs by antibacterial susceptibility test; format: functional, organism-based
[7] = test system: Staphylococcus epidermidis; experiment: Antibacterial activity against drug-resistant Staphylococcus epidermidis clinical isolate at 5 mg/ml; format: functional, organism-based; in short: as §1

Row | SMILES | Activity (Serratia marcescens) | Activity (Proteus mirabilis) | Activity (Pseudomonas aeruginosa) | Activity (Enterobacter cloacae) | Activity [1] | Activity (Klebsiella pneumoniae) | Activity (Enterococcus faecalis) | Activity [2] | inhibition zone (IZ) [3] | MIC [4] | viability at 700 µM [5] | Activity [6] | Activity (Escherichia coli) | Activity [7]
1 | O=C(O)c1cnc2c(cnn2-c2ccccc2)c1Nc1cccc(F)c1 | inactive | inactive | inactive | inactive | inactive | inactive | inactive | Active | 20 mm | 16 µg/mL (≈ 45.9 µM) | 100% | Active | inactive | –
2 | O=C(O)c1cnc2c(cnn2-c2ccccc2)c1Nc1ccccc1F | – | – | – | – | – | – | – | – | – | – | – | – | – | inactive
3 | O=C(O)c1cnc2c(cnn2-c2ccccc2)c1Nc1cccc(Br)c1 | inactive | inactive | inactive | inactive | inactive | inactive | inactive | – | 17 mm | 16 µg/mL (≈ 39.1 µM) | 100% | – | inactive | –
4 | COc1cccc(Nc2c(C(=O)O)cnc3c2cnn3-c2ccccc2)c1 | inactive | inactive | inactive | inactive | inactive | inactive | inactive | – | 15 mm | 16 µg/mL (≈ 44.4 µM) | 100% | – | inactive | –
5 | O=C(O)c1cnc2c(cnn2-c2ccccc2)c1Nc1ccc(F)cc1 | inactive | inactive | inactive | inactive | inactive | inactive | inactive | – | 0 mm | – | 100% | – | inactive | inactive
